Assay results as given in ChEMBL document CHEMBL3751796, “Structure-Based Discovery of Novel Cyclophilin A Inhibitors for the Treatment of Hepatitis C Virus Infections” (J Med Chem, 2015).

Columns and labels:
[1] = Cytotoxicity against mock-infected human Huh7.5 cells assessed as reduction in cell viability incubated for 5 hrs by MTT assay; format: cell-based, Huh-7; settings: mock-infected Huh7.5 cells
Method in brief: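 Mock-infected Huh7.5 cells run alongside the JFH1-Luc antiviral assay with 3-fold serial dilutions. Viability read by MTT assay to give CC50.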

[2] = test system: Hepatitis C virus; experiment: Antiviral activity against recombinant HCV genotype 2a JFH1 infected in human […] for 5 hrs measured on day 3 post infection by luciferase reporter gene assay; format: functional, organism-based, Hepacivirus hominis; settings: JFH-1, Huh-7
Method in brief: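 Huh7.5 cells infected with JFH1-Luc virus (MOI 0.004) for 5 h at 37 °C with 3-fold serial dilutions of compound. Renilla luciferase read from lysates on day 3 postinfection to derive EC50.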

[3] = Selectivity index, ratio of CC50 for mock-infected human Huh7.5 cells to EC50 for recombinant HCV genotype 2a JFH1; design: species or system Huh-7
Method in brief: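 Huh7.5 cells infected with JFH1-Luc virus (MOI 0.004, 5 h, 37 °C) in the presence of 3-fold serial dilutions. EC50 came from Renilla luciferase on day 3. CC50 came from MTT viability of mock-infected Huh7.5 cells treated in parallel. SI = CC50/EC50.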

| SMILES | CC50 at 5 h [1] | EC50 [2] | Ratio CC50/EC50 [3] |
| --- | --- | --- | --- |
| COc1ccccc1N(C(=O)Cc1c[nH]c2ccccc12)C(C(=O)NC1CCCCC1)c1cc(OC)c(OC)c(OC)c1 (configuration not stated) | 23.2 µM | > 23.2 µM | – |
| O=C(NC1CCCCC1)C(c1ccccc1)N(C(=O)Cc1c[nH]c2ccccc12)c1ccccc1 (configuration not stated) | 30.5 µM | > 30.5 µM | – |
| COc1ccc(N(C(=O)Cc2c[nH]c3ccccc23)C(C(=O)NC2CCCCC2)c2ccc(F)cc2)cc1 (configuration not stated) | 63.6 µM | 26.5 µM | 2.4 |
| CC(=O)N(c1ccc(C(C)C)cc1)C(C(=O)NC1CCCCC1)c1ccc(Cl)cc1 (configuration not stated) | 89.2 µM | 10.8 µM | 8.2 |
| COc1cccc(CCN(C(=O)c2ccc(Cl)nc2)C(C(=O)NC2CCCCC2)c2ccc([N+](=O)[O-])cc2)c1 (configuration not stated) | > 100 µM | 7.2 µM | >13.8 |
| COc1cc(C(C(=O)NC2CCCCC2)N(C(=O)Cc2c[nH]c3ccccc23)c2ccccc2)cc(OC)c1OC (configuration not stated) | 36.8 µM | 16.3 µM | 2.2 |
| CC(C)c1ccc(N(C(=O)c2ccccc2)C(C(=O)NC2CCCCC2)c2ccc(Cl)cc2)cc1 (configuration not stated) | 64.5 µM | 6.7 µM | 9.6 |
| NC(=O)c1ncn([C@@H]2O[C@H](CO)[C@@H](O)[C@H]2O)n1 [RIBAVIRIN] | > 100 µM | 16.3 µM | >6.1 |
| CCCCCNC(=O)C(c1ccc2c(c1)OCO2)N(C(=O)CCCC)c1ccc(OC)c(OC)c1 (configuration not stated) | 32.2 µM | > 32.2 µM | – |
| COc1ccc(CCC(=O)N(c2ccc(Br)cc2)C(C(=O)NC2CCCCC2)c2ccc([N+](=O)[O-])cc2)cc1 (configuration not stated) | 9.8 µM | 6.1 µM | 1.6 |
| O=C(NC1CCCCC1)C(c1ccc(Cl)cc1)N(C(=O)Cc1c[nH]c2ccccc12)c1ccccc1 (configuration not stated) | 10.2 µM | 3.3 µM | 3.1 |
| COc1ccc(N(C(=O)c2cccc(C)c2C)C(C(=O)NC2CCCCC2)c2ccc(O)cc2)cc1OC (configuration not stated) | 69.8 µM | 11.4 µM | 6.1 |
| COc1ccc(CCC(=O)N(c2ccc(OC)c(OC)c2)C(C(=O)NC2CCCCC2)c2ccc(Cl)cc2)cc1 (configuration not stated) | 57.4 µM | 31.1 µM | 1.8 |
| COc1cccc(CCC(=O)N(c2ccc(OC)c(OC)c2)C(C(=O)NC2CCCCC2)c2ccc(O)cc2)c1 (configuration not stated) | 51.5 µM | 15.5 µM | 3.3 |
| COc1ccc(CCN(C(=O)c2ccccc2)C(C(=O)NC2CCCCC2)c2ccc([N+](=O)[O-])cc2)cc1OC (configuration not stated) | > 100 µM | 8.9 µM | >11.2 |
| COc1ccc(N(C(=O)c2cc(C)ccc2C)C(C(=O)NC2CCCCC2)c2ccc([N+](=O)[O-])cc2)cc1OC (configuration not stated) | 68.3 µM | 7.9 µM | 8.6 |
| COc1ccc(C(C(=O)NC2CCCCC2)N(C(=O)Cc2c[nH]c3ccccc23)c2ccccc2)cc1OC (configuration not stated) | 22.5 µM | > 22.3 µM | – |
| COc1ccc(N(C(=O)Cc2c[nH]c3ccccc23)C(C(=O)NC2CCCCC2)c2ccc([N+](=O)[O-])cc2)cc1 (configuration not stated) | 8.5 µM | 2.5 µM | 3.4 |
| COc1ccc(N(C(=O)Cc2c[nH]c3ccccc23)C(C(=O)NC2CCCCC2)c2ccc(OC)c(OC)c2OC)cc1OC (configuration not stated) | 27.1 µM | > 27.1 µM | – |
| COc1ccc([N+](=O)[O-])c(C(=O)N(CCc2ccc(OC)c(OC)c2)C(C(=O)NC2CCCCC2)c2ccc([N+](=O)[O-])cc2)c1 (configuration not stated) | > 100 µM | 34.8 µM | >2.8 |
| COc1ccc(CCC(=O)N(c2ccc(C(C)C)cc2)C(C(=O)NC2CCCCC2)c2ccc(Cl)cc2)cc1 (configuration not stated) | > 100 µM | > 100 µM | – |
